ChEMBL document CHEMBL3616408, “Elaboration of a fragment library hit produces potent and selective aspartate semialdehyde dehydrogenase inhibitors” (Bioorg Med Chem, 2015)
Active and inactive are the calls of the source. The rule behind the calls is not given here.

Tests used:
[1] = Inhibition of Streptococcus pneumoniae ASADH using aspartate semialdehyde and NADP+
Outline: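 Recombinant enzyme, stored at -20 °C in 50 mM HEPES pH 7, 1 mM EDTA, 1 mM DTT. Reverse reaction run at room temperature in 120 mM CHES pH 8.6, 200 mM KCl, with 0.15 mM ASA, 1.5 mM NADP and 20 mM phosphate; 30 μg ml−1 enzyme starts it. NADPH formation read at 340 nm. Inhibitor serially diluted; Ki from Dixon plot of initial velocities, assuming competition with ASA.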

[2] = (§1) Inhibition of Vibrio cholerae ASADH using aspartate semialdehyde and NADP+
[3] = Selectivity index, ratio of Ki for Vibrio cholerae ASADH to KI for Streptococcus pneumoniae ASADH
Outline: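 Recombinant S. pneumoniae and V. cholerae ASADH, stored at -20 °C in 50 mM HEPES pH 7, 1 mM EDTA, 1 mM DTT. Reverse reaction run at r.t. in 120 mM CHES pH 8.6, 200 mM KCl, with 1.5 mM NADP, 20 mM phosphate, and ASA at 0.15 mM (sp) or 0.3 mM (vc). Enzyme was 30 μg ml−1. NADPH formation was read at 340 nm. Serially diluted inhibitor gave initial velocities, and Ki came from Dixon plots assuming competition with ASA. The index is vc Ki divided by sp Ki.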

Vibrio cholerae [4] = test: Inhibition of Vibrio cholerae ASADH up to 2 mM using aspartate semialdehyde and NADP+
Outline: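 Recombinant V. cholerae enzyme assayed in reverse direction at r.t. in 120 mM CHES pH 8.6 with 200 mM KCl, 0.3 mM ASA, 1.5 mM NADP and 20 mM phosphate. Reaction started with 30 μg ml−1 enzyme, and NADPH formation followed at 340 nm. Inhibitor tested at concentrations up to 2 mM.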

Vibrio cholerae [5] = test: as §1
Vibrio cholerae [6] = test: Inhibition of Vibrio cholerae ASADH up to 4 mM using aspartate semialdehyde and NADP+
Outline: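 Recombinant V. cholerae enzyme assayed in reverse direction at r.t. in 120 mM CHES pH 8.6 with 200 mM KCl, 0.3 mM ASA, 1.5 mM NADP and 20 mM phosphate. Reaction started with 30 μg ml−1 enzyme, and NADPH formation followed at 340 nm. Inhibitor tested at concentrations up to 4 mM.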

What does the source list for `Cc1cccc(CN(CC(=O)O)Cc2ccc(C(=O)O)c(C(=O)O)c2)c1`?
Ki [1]: 430 µM; Ki ([2]; read-out: Ki): 690 µM; Ratio Ki [3]: 10

With `O=C(O)CN(CCN1CCOCC1)Cc1ccc(C(=O)O)c(C(=O)O)c1` as the compound, how does the Ki [1] read?
Its Ki is 176 µM.

And the Ki ([2]; read-out: Ki)?
Its Ki is 692 µM.

For `O=C(O)CN(Cc1cccc(OC(F)(F)F)c1)Cc1ccc(C(=O)O)c(C(=O)O)c1`, which Ki [1] is on record?
Its Ki is 427 µM.

What about the Ki ([2]; read-out: Ki) of the same compound?
Its Ki is 684 µM.

And the Ratio Ki [3]?
The Ratio Ki was 10.

Which results are given for `O=C(O)CN(Cc1ccc(OC(F)(F)F)cc1)Cc1ccc(C(=O)O)c(C(=O)O)c1`?
Ki [1]: 36 µM; Ki ([2]; read-out: Ki): 663 µM; Ratio Ki [3]: 10

With `O=C(O)CN(Cc1ccccc1)Cc1ccc(C(=O)O)c(C(=O)O)c1` as the compound, how does the Ki [1] read?
The Ki was 297 µM.

What about the Ki ([2]; read-out: Ki) of the same compound?
The Ki was 696 µM.

Which results are given for `O=C(O)CN(Cc1ccc(C(=O)O)c(C(=O)O)c1)Cc1ccccc1Br`?
Ki [1]: 529 µM; Ki ([2]; read-out: Ki): 737 µM; Ratio Ki [3]: 10

What does the source list for `O=C(O)CN(Cc1ccc(C(=O)O)c(C(=O)O)c1)Cc1ccccc1C(F)(F)F`?
Ki [1]: 509 µM; Ki ([2]; read-out: Ki): 727 µM; Ratio Ki [3]: 10

For `O=C(O)CN(Cc1cccc(C(F)(F)F)c1)Cc1ccc(C(=O)O)c(C(=O)O)c1`, which Ki [1] is on record?
Its Ki is 441 µM.

And the Ki ([2]; read-out: Ki)?
Its Ki is 678 µM.

And the Ratio Ki [3]?
The Ratio Ki was 10.

Which results are given for `O=C(O)CN(Cc1ccc(C(F)(F)F)cc1)Cc1ccc(C(=O)O)c(C(=O)O)c1`?
Ki [1]: 24 µM; Ki ([2]; read-out: Ki): 628 µM; Ratio Ki [3]: 10

Which results are given for `O=CCN(CC(=O)O)Cc1ccc(C(=O)O)c(C(=O)O)c1`?
Ki [1]: 276 µM; Ki ([2]; read-out: Ki): 655 µM

Which results are given for `Cc1ccc(CN(CC(=O)O)Cc2ccc(C(=O)O)c(C(=O)O)c2)cc1`?
Ki [1]: 63 µM; Ki ([2]; read-out: Ki): 608 µM; Ratio Ki [3]: 10

What does the source list for `O=C([O-])CCNCc1ccc(C(=O)[O-])c(C(=O)[O-])c1.[Na+].[Na+].[Na+]`?
Ki [1]: 2400 µM; Ki [2]: Not Active; inhibition (Vibrio cholerae [4]): inactive

For `C[C@H](NCc1ccc(C(=O)O)c(C(=O)O)c1)C(=O)O`, which Ki [1] is on record?
The Ki was 296 µM.

And the Ki ([2]; read-out: Ki)?
The Ki was 609 µM.

With `O=C(O)CN(Cc1cccc(Br)c1)Cc1ccc(C(=O)O)c(C(=O)O)c1` as the compound, how does the Ki [1] read?
Its Ki is 442 µM.

And the Ki ([2]; read-out: Ki)?
Its Ki is 665 µM.

And the Ratio Ki [3]?
The Ratio Ki was 10.

What does the source list for `CN(CC(=O)O)Cc1cccc(C(=O)O)c1C(=O)O`?
Ki [1]: 1800 µM; inhibition (Vibrio cholerae [5]): inactive

With `Cc1ccccc1CN(CC(=O)O)Cc1ccc(C(=O)O)c(C(=O)O)c1` as the compound, how does the Ki [1] read?
Its Ki is 524 µM.

What about the Ki ([2]; read-out: Ki) of the same compound?
The Ki was 721 µM.

What about the Ratio Ki [3] of the same compound?
Its Ratio Ki is 10.

Which results are given for `O=C([O-])CCN(Cc1ccc(Br)cc1)Cc1ccc(C(=O)[O-])c(C(=O)[O-])c1.[Na+].[Na+].[Na+]`?
Ki [1]: 3600 µM; Ki [2]: Not Active; inhibition (Vibrio cholerae [6]): inactive

What does the source list for `O=C([O-])CCN(Cc1ccc(C(F)(F)F)cc1)Cc1ccc(C(=O)[O-])c(C(=O)[O-])c1.[Na+].[Na+].[Na+]`?
Ki [1]: 3800 µM; Ki [2]: Not Active; inhibition (Vibrio cholerae [6]): inactive

With `O=C(O)CN(Cc1ccc(Br)cc1)Cc1ccc(C(=O)O)c(C(=O)O)c1` as the compound, how does the Ki [1] read?
The Ki was 57 µM.

What about the Ki ([2]; read-out: Ki) of the same compound?
The Ki was 629 µM.

What about the Ratio Ki [3] of the same compound?
Its Ratio Ki is 10.

With `N#CCCN(CC(=O)O)Cc1ccc(C(=O)O)c(C(=O)O)c1` as the compound, how does the Ki [1] read?
The Ki was 220 µM.

What about the Ki ([2]; read-out: Ki) of the same compound?
The Ki was 498 µM.

For `C=CCN(CC(=O)O)Cc1ccc(C(=O)O)c(C(=O)O)c1`, which Ki [1] is on record?
The Ki was 303 µM.

What about the Ki ([2]; read-out: Ki) of the same compound?
Its Ki is 663 µM.

Which Ki [1] does the source give for `O=C(O)CN(Cc1ccc(OC(F)F)cc1)Cc1ccc(C(=O)O)c(C(=O)O)c1` here?
Its Ki is 54 µM.

What about the Ki ([2]; read-out: Ki) of the same compound?
Its Ki is 698 µM.

What about the Ratio Ki [3] of the same compound?
Its Ratio Ki is 10.

For `CN(CC(=O)O)Cc1ccc(C(=O)O)c(C(=O)O)c1`, which Ki [1] is on record?
The Ki was 296 µM.

What about the Ki ([2]; read-out: Ki) of the same compound?
Its Ki is 675 µM.

For `O=C(O)c1ccc(CN[C@@H](CO)C(=O)O)cc1C(=O)O`, which Ki [1] is on record?
The Ki was 324 µM.

And the Ki ([2]; read-out: Ki)?
The Ki was 654 µM.

With `CC(C)(C)c1ccc(CN(CC(=O)O)Cc2ccc(C(=O)O)c(C(=O)O)c2)cc1` as the compound, how does the Ki [1] read?
The Ki was 16 µM.

And the Ki ([2]; read-out: Ki)?
The Ki was 648 µM.

What about the Ratio Ki [3] of the same compound?
The Ratio Ki was 10.

Which results are given for `O=C(O)CNCc1ccc(C(=O)O)c(C(=O)O)c1`?
Ki [1]: 246 µM; Ki ([2]; read-out: Ki): 528 µM; Ratio Ki [3]: 2

With `O=C(O)CN(Cc1ccc(C(=O)O)c(C(=O)O)c1)Cc1ccccc1OC(F)(F)F` as the compound, how does the Ki [1] read?
Its Ki is 540 µM.

What about the Ki ([2]; read-out: Ki) of the same compound?
The Ki was 708 µM.

And the Ratio Ki [3]?
The Ratio Ki was 10.

Which Ki [1] does the source give for `O=C(O)CN(Cc1ccc(C(=O)O)cc1)Cc1ccc(C(=O)O)c(C(=O)O)c1` here?
Its Ki is 72 µM.

And the Ki ([2]; read-out: Ki)?
Its Ki is 635 µM.

What about the Ratio Ki [3] of the same compound?
The Ratio Ki was 10.

Which Ki [1] does the source give for `NC(=O)c1ccc(CN(CC(=O)O)Cc2ccc(C(=O)O)c(C(=O)O)c2)cc1` here?
Its Ki is 229 µM.

What about the Ki ([2]; read-out: Ki) of the same compound?
Its Ki is 649 µM.

What about the Ratio Ki [3] of the same compound?
Its Ratio Ki is 10.

Which Ki [1] does the source give for `O=C(O)CN(Cc1ccc(/C=C/Cc2ccccc2)cc1)Cc1ccc(C(=O)O)c(C(=O)O)c1` here?
Its Ki is 476 µM.

What about the Ki ([2]; read-out: Ki) of the same compound?
The Ki was 1100 µM.

And the Ratio Ki [3]?
Its Ratio Ki is 10.
